Four compounds from the M2OR odorant receptor database can be followed below.

This assay has as its system T1, A0A140T8K0.
T1 sequence (whole entry): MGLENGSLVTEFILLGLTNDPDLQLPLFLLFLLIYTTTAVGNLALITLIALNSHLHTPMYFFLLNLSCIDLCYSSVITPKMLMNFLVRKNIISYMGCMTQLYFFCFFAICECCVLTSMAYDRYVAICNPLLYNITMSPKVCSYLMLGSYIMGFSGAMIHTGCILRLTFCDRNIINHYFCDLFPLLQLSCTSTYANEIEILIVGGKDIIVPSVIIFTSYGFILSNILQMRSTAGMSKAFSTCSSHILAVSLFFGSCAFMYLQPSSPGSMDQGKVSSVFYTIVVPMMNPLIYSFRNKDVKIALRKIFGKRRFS
Particulars: stereoisomer not certain. In short, it runs like this: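 Values were gathered from published papers (main text and supplementary material), with extra details requested from the original authors when needed, and checked for typos and inconsistencies. Each receptor–molecule pair is called responsive (active) if the original authors judged the measured signal statistically different from baseline, and non-responsive (inactive) otherwise. Assay methods varied by source, often transient mammalian cell-line luciferase assays. Recorded details include cell line, G-protein, co-transfected protein and tags.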
As to `CCCCCCCCOC=O`, the “odorant receptor agonist call” value is “active”.
With `O=C([O-])CCCCCCC(=O)[O-].[H+].[H+]` the entry was “inactive”.
On to `Cc1ccc(OC(=O)C(C)C)cc1`, for which the “odorant receptor agonist call” value is “inactive”.
With `CNc1ccccc1C(=O)OC` the entry was “inactive”.
